Drawing on ChEMBL document CHEMBL1129664, “Neuroactive polyamine wasp toxins: nuclear magnetic resonance spectroscopic analysis of the protolytic properties of philanthotoxin-343” (J Med Chem, 1996), this text covers pKa for five compounds.

Data set [1] in a line: Macroscopic pKa value at 25 C, ionic strength 1 M. In kind it is physicochemical. A digest of the protocol:
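13C and 1H NMR titration in D2O, following chemical shifts against pD at 25 °C, ionic strength 1 M, with a 22 mM solution for the shift data. Carbons of the polyamine chain were assigned from shift data and total ionization shifts. Proton shifts were too small for quantitative analysis, so 1H titration curves were used only qualitatively.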

Data set [2] can be described thus: Macroscopic pKa value at 27 C, ionic strength 0.1 M. It counts as physicochemical.
Data set [3] is described as follows: Macroscopic pKa value at 25 C, ionic strength 0.1 M. In kind it is physicochemical.

Take `CCCC(=O)NC(Cc1ccc(O)cc1)C(=O)NCCCNCCCCNCCCN` (stereo unspecified): the pKa came out at 8.5 in data set [1] (read-out: pK1), 9.5 in data set [1] (read-out: pK2), 10.4 in data set [1] (read-out: pK3) and 11.4 in data set [1] (read-out: pK4).
As for `NCCCNCCCNCCCN` [THERMINE], the pKa in data set [2] (read-out: pK1) worked out at 7.36; in data set [2] (read-out: pK2) it was 8.81; in data set [2] (read-out: pK3), 10.1; in data set [2] (read-out: pK4), 10.8.
On to `NCCCCNCCCN` [SPERMIDINE], for which the pKa in data set [3] (read-out: pK1) stood at 8.15; in data set [3] (read-out: pK2), 9.74; in data set [3] (read-out: pK3), 10.2; in data set [1] (read-out: pK1), 8.93; in data set [1] (read-out: pK2), 10.3; in data set [1] (read-out: pK3), 10.9.
In the case of `NCCCCNCCCNCCCN`, the pKa amounted to 7.59 in data set [2] (read-out: pK1), 9.24 in data set [2] (read-out: pK2), 10.5 in data set [2] (read-out: pK3) and 11.1 in data set [2] (read-out: pK4).
For `NCCCNCCCCNCCCN` [SPERMINE], the pKa stood at 7.91 in data set [3] (read-out: pK1); 8.68 in data set [3] (read-out: pK2); 10.2 in data set [3] (read-out: pK3); 10.6 in “physchem”; 8.69 in data set [1] (read-out: pK1); 9.31 in data set [1] (read-out: pK2). The results for the pKa in data set [1] (read-out: pK3) and in data set [1] (read-out: pK4) were 10.7 and 10.8, respectively.
